The source made the active and inactive calls. No cut-off for these calls is given here.
Key:
Splenocyte = experiment: Induction of cell proliferation in splenocytes isolated from BALB/c mouse infected with Leishmania major MRHO/SU/59/P, zymodeme LV39 assessed as increase in [3H]-thymidine incorporation at 1 to 10 ug/ml […] and measured after 18 hrs by liquid scintillation counter method; assay type: functional, cell-based
Summary of the method: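 Female BALB/c mice were infected subcutaneously with 2×10^6 stationary-phase L. major promastigotes. Splenocytes were taken one month later and plated in triplicate at 2×10^6 cells/mL with peptide at 1, 5 or 10. Cultures ran 96 h at 37°C, 5% CO2, with 3H-thymidine (2 µCi/mL) added for the last 18 h and read by scintillation. The result is Δcpm against medium wells; Δcpm >2000 with SI >2 counted as positive.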

BMDC [1] = experiment: Immunomodulatory activity in LPS stimulated BALB/c mouse bone marrow-derived dendritic cells assessed as increase in IL-12 level at 10 ug/ml after 24 hrs by FACS analysis (reference value: 44%); assay type: functional
BMDC [2] = experiment: Immunomodulatory activity in […] mouse bone marrow-derived dendritic cells assessed as up-regulation of co-stimulatory molecules at 10 ug/ml after 24 hrs by FACS analysis; assay type: functional, cell-based
BMDC [3] = experiment: Immunomodulatory activity in LPS stimulated BALB/c mouse bone marrow-derived dendritic cells assessed as increase in IFN-gamma level at 10 ug/ml after 24 hrs by FACS analysis (reference value: 20%); assay type: functional
BMDC [4] = experiment: Immunomodulatory activity in LPS stimulated BALB/c mouse bone marrow-derived dendritic cells assessed as increase in IL-4 level at 10 ug/ml after 24 hrs by FACS analysis (reference value: 48%); assay type: functional
BMDC [5] = experiment: Immunomodulatory activity in LPS stimulated BALB/c mouse bone marrow-derived dendritic cells assessed as increase in IL-10 level at 10 ug/ml after 24 hrs by FACS analysis (reference value: 27%); assay type: functional
BMDC [6] = experiment: Immunomodulatory activity in […] mouse bone marrow-derived dendritic cells assessed as increase in IL-12 level at 10 ug/ml after 24 hrs by FACS analysis; assay type: functional, cell-based
BMDC [7] = experiment: Immunomodulatory activity in […] mouse bone marrow-derived dendritic cells assessed as increase in IL-10 level at 10 ug/ml after 24 hrs by FACS analysis; assay type: functional, cell-based
BMDC [8] = experiment: Immunomodulatory activity in LPS stimulated BALB/c mouse bone marrow-derived dendritic cells assessed as up-regulation of TNF-alpha mRNA expression at 10 ug/ml after 2 to 12 hrs by qPCR analysis; assay type: functional, cell-based
Summary of the method: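 Day-9 BM-DCs (5×10^6 per group) were cultured with peptide for 2, 6 and 12 h, with LPS and medium controls. TNF-α mRNA was measured by RT and semi-quantitative PCR, and products were run on 2% agarose gels. Band densitometry was normalised to β-actin and given as arbitrary units, from three independent experiments.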

BMDC [9] = experiment: Immunomodulatory activity in LPS stimulated BALB/c mouse bone marrow-derived dendritic cells assessed as increase in surface CD80 expression at 10 ug/ml after 24 hrs by FACS analysis (reference value: 26%)
BMDC [10] = experiment: Immunomodulatory activity in LPS stimulated BALB/c mouse bone marrow-derived dendritic cells assessed as increase in surface CD86 expression at 10 ug/ml after 24 hrs by FACS analysis (reference value: 58%)

| Substance | Activity (Splenocyte) | Activity (BMDC [1]) | other results |
| --- | --- | --- | --- |
| H-FLDDQPGVRPIPSFDDM-OH | Active | inactive |  |
| H-IQQRAIAPFTRGGDII-OH | Active | 65% | Activity (BMDC [2]): Active; Activity (BMDC [3]): 40%; Activity (BMDC [4]): 64%; Activity (BMDC [5]): 43%; Activity (BMDC [6]): Active; Activity (BMDC [7]): Active; Activity (BMDC [8]): Active; Activity (BMDC [9]): 43%; Activity (BMDC [10]): 77% |
| H-KPSSIQQRAIAPFTRGG-OH | Active | inactive |  |
| H-PKDIQVALFSATMPEEVL-OH | Active | inactive |  |
| H-TRELALQTAEVISRIGE-OH | Active | inactive |  |
